HMGR II inh – blocks class II HMG-CoA reductase of Enterococcus faecalis; inhibition, % at 10 µM; purified E. faecalis HMGR, NADPH absorbance 340 nm kinetic; 190,000 compounds, 0.41% hits;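 active = inhibition above a set limit, the median over all tested compounds plus 3 SD, cut at about 9.5% in these data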;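 note: enzyme runs in reverse so mevalonate oxidation gives rising NADPH absorbance; 0% = complete reaction with DMSO and 100% = background rate lacking mevalonate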
Rad51 HR inh – blocks human Rad51 in homologous recombination; Q06609; hRad51 DNA strand exchange, fluorescence dequenching; inhibition, % at 10 µM; 200,000 compounds, 0.085% hits; AID 1385;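 active = inhibition above 40% at the single screening dose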;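 note: 0% = DMSO control wells and 100% = blanks with heterologous ssDNA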
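material = hRad51 filaments on single-stranded DNA | reagent = Donor/quencher-labelled 47-bp dsDNA substrate | compound = 10 µM final, single point | schedule = strand-exchange reaction 15 min at room temperature | measured by = fluorescein emission 520 nm, excitation 485 nm | read-out basis = % inhibition versus plate control and blank means | benchmarks = plate controls and plate blanks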
Redox H2O2 prof – compounds producing H2O2 with reducing agent – biochemical, NIH compound library profiling, artefact control for MLSCN library redox annotation, primary screen; DTT-dependent redox cycling H2O2, phenol red/HRP absorbance; 100% = 100 µM peroxide control, 0% = buffer; activation, % at 10 µM; 200,000 compounds, 0.03% hits;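 active = activation of at least 50% relative to the plate's high and low controls in the primary single-dose screen; inactive = activation below 50%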;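 note: compound incubated with DTT at 0.8 mM final as the reducing agent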
Calpain2 inh – inhibitors of pig calpain II | purified calpain II, fluorogenic peptide substrate, 30 min | inhibition, % at 16 µM | 220,000 compounds, 0.37% hits | AID 1236;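 active = inhibition above about 50%, limit read from the data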
Pf gametocyte – kills late stage P. falciparum gametocytes; P. falciparum stage V gametocytes, ATP luminescence, 24 h; inhibition, % at 10.9 µM; 150,000 compounds, 0.065% hits; AID 743093;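 active = inhibition above the mean plus 3 SD of compounds within the control limits, set per campaign, cut at about 38% in these data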;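 note: 0% = DMSO wells and 100% = medium only without gametocytes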
PKD1 kinase inh – blocks activity of human protein kinase D1; PKD1 kinase fluorescence polarization assay; 200,000 compounds, 0.056% hits; Q15139; inhibition, % (concentration not given with the values); in the data active = inhibition above about 50%
Target sequence (Q15139 whole entry, looked up): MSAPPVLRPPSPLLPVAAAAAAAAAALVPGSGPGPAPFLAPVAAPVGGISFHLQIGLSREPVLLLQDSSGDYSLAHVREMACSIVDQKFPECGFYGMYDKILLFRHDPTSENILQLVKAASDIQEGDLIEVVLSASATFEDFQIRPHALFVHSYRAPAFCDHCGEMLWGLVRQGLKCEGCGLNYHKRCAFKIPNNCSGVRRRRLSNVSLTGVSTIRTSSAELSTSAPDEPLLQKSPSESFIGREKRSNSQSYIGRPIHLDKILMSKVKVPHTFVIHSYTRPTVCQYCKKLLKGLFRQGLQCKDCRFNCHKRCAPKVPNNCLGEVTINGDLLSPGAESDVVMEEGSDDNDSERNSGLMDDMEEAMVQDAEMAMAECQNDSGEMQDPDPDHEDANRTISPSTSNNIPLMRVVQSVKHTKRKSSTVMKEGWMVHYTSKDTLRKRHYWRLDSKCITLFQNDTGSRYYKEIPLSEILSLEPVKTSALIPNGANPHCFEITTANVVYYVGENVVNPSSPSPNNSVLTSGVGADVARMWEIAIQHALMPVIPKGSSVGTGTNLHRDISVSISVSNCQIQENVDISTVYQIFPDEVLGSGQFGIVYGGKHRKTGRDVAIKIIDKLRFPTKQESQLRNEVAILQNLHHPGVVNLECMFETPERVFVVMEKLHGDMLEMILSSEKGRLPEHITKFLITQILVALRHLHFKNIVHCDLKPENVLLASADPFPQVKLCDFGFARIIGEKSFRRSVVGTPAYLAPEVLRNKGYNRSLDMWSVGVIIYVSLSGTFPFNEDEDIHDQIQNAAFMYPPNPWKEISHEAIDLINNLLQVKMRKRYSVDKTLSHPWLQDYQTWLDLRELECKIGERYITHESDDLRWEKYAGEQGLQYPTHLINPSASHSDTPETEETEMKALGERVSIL
The depositor's hits bear a star; nt = no result given. Rows were chosen to be rich in hits. Some 0.81% of all compounds tested hit in one or more screens of this group.

SMILES	HMGR II inh	Rad51 HR inh	Redox H2O2 prof	Calpain2 inh	Pf gametocyte	PKD1 kinase inh
O=C(Nc1ccc2c(c1)OCO2)c1c(F)c(F)c(F)c(F)c1F	-1	-4	-1	52*	12	-1
Cn1c(N)c(C(=O)COC(=O)CCc2nc3ccccc3s2)c(=O)n(C)c1=O	4	-1	-2	-9	18	5
O=[N+]([O-])c1cc(/C=N/n2cnnc2)ccc1N1CCCC1	2	23	-1	62*	-3	-7
O=C(NC1(N2CCOCC2)CC1)c1ccc(Cl)cc1	nt	14	nt	6	nt	nt
COc1cccc(-c2cnc(NCc3cc(Cl)ccc3O)n2C)c1	-2	-7	1	55*	nt	4
C/C(CCN1CCCCc2nc(C)c(C)cc21)=N\O[C@H](C)c1cn([C@H](CO)Cc2ccccc2)nn1	12*	nt	1	-23	nt	-1
O=C(COC(=O)c1cc(Cl)ccc1[N+](=O)[O-])NCc1ccc(Cl)cc1Cl	-2	-9	0	57*	13	-12
CC(NCCC(c1ccccc1)c1ccccc1)c1ccccc1 (stereo unspecified)	19*	-6	0	13	nt	-6
CC1CN(C(=O)c2cccc(S(=O)(=O)Nc3ccc(Cl)cc3)c2)CC(C)O1 (stereo unspecified)	24*	-2	-2	-11	15	0
O=C(c1ccc(-c2ccccc2)cc1)N1CCC(C(=O)N2CCCC2)CC1	0	7	2	-37	nt	-16
COc1ccc(C(C)=O)c2c(O)cccc12	-5	2	0	68*	nt	2
Nc1[nH]nc2nc3ccccc3cc12	10*	-1	-1	-4	-26	1
CCC(C)Sc1nnc(NC(=O)c2ccco2)s1 (stereo unspecified)	nt	nt	nt	nt	10	nt
Fc1ccccc1NC(=S)N(CCN1CCCCCC1)Cc1cccs1	-6	13	0	19	7	1
CN1C(=S)SC2CS(=O)(=O)CC21 (stereo unspecified)	nt	12	nt	-1	-7	nt
CN(C)S(=O)(=O)c1cc(NC(=O)CN2CCOCC2)ccc1Cl	-4	-2	0	-13	-26	-6
CN(C)c1ncc(S(=O)(=O)c2ccc(Cl)cc2)c(-c2ccccc2)n1	-2	-9	3	56*	-24	-10
CN1CCC/C1=C/C=C1\SC(=S)NC1=O	-6	nt	0	60*	-22	-7
COCCn1c(-c2ccco2)csc1=Nc1cccnc1	0	0	0	-26	nt	0
N/C(=N\NC(=O)c1ccccc1)c1cc2ccccc2oc1=O	-1	24	0	59*	-17	-2
C#CCOCCOCCOCCNc1nc(N2CCN(C(=O)[C@H]([C@@H](C)CC)n3cc([C@@H](N)CO)nn3)CC2)nc(N2CCN(C(=O)[C@H](Cc3cc4ccccc4[nH]3)n3cc([C@@H](N)Cc4ccc(O)cc4)nn3)CC2)n1	nt	nt	nt	-26	nt	nt
Cc1cc(-c2ccccc2)nc(N(C)N)c1S(C)(=O)=O	11*	6	-1	-16	-12	1
O=C1Nc2ccccc2S/C1=C/c1cccs1	nt	0	nt	-46	-11	nt
Cn1c(C=O)c(C#Cc2ccccc2)c2ccccc21	nt	nt	nt	nt	7	nt
COc1ccc(-c2nnc(CSc3nnc(-c4ccncc4)n3C3CCCCC3)o2)cc1OC	-4	-5	0	-13	11	-3
SMILES	HMGR II inh	Rad51 HR inh	Redox H2O2 prof	Calpain2 inh	Pf gametocyte	PKD1 kinase inh
CCS(=O)(=O)NCC(c1cccnc1)N1CCN(c2ccccc2)CC1 (stereo unspecified)	0	-4	-1	-16	nt	0
CC1(C)CC(C)(c2ccc(O)cc2O)N(c2ccc3ccccc3c2)C(=S)N1 (stereo unspecified)	6	2	0	-57	-14	-2
Cc1nc2ccccc2n1CC(O)COc1ccccc1Cl (stereo unspecified)	11*	-2	-1	-15	-4	-7
O=C(CSc1nnnn1-c1cccc2ccccc12)Nc1ccc(N2CCOCC2)c(Cl)c1	-2	-5	0	-9	9	-6
CC1(C)Cc2nc(NCCN3CCOCC3)c(C#N)cc2CO1	-1	-4	0	-3	nt	-4
Cc1cccc(OCCCSc2nc3ccc(C)cc3[nH]2)c1	-4	-39	3	71*	nt	3
CCCOC(=O)c1ccc(Oc2cn[nH]c2-c2ccc(OCC)cc2O)cc1	-1	-3	-1	53*	nt	13
O=C(Nc1nc(-c2ccc(S(=O)(=O)N3CCOCC3)cc2)cs1)c1ccccc1	-6	nt	-1	-11	4	-2
Cc1ccccc1-n1cc(CNCc2c(C(=O)N(C)C)nc3ccc(Cl)cn23)cn1	13*	-10	0	-29	-9	-8
CCOC(=O)C1CCN(C(=O)c2c(-c3c(Cl)cccc3Cl)noc2C)CC1	-3	9	3	-14	-9	-4
N=C1c2ccccc2CN1c1ccc(N2CCOCC2)c(S(=O)(=O)Nc2ccc(Cl)cc2)c1	nt	29	nt	2	-23	nt
COC(=O)[C@@H]1[C@H](CCc2ccccc2)NC(=O)N(Cc2ccccc2)[C@@H]1C	nt	-1	nt	nt	-6	nt
CC(C)c1ccc(CNc2ccc([N+](=O)[O-])cn2)cc1	-7	14	-1	94*	9	-1
O=C(O/N=C1\CCS(=O)(=O)c2sccc21)c1ccc(F)cc1	-1	7	-1	60*	17	3
O=C(CSc1ncn[nH]1)Nc1cc(S(=O)(=O)N2CCCC2)ccc1Cl	-2	-4	0	21	12	-5
O=C(O)C[C@@H]1C(=O)O[C@@H]2C(COC(=O)c3cc(O)c(O)c(O)c3)O[C@@H](OC(=O)c3cc(O)c(O)c(O)c3)[C@@H](OC(=O)c3cc(O)c(O)c4c3[C@H]1[C@H](O)C(=O)O4)[C@H]2OC(=O)c1cc(O)c(O)c(O)c1 (stereo partly specified)	nt	nt	nt	15	nt	nt
Cc1ccc(/C(C#N)=C\c2cn(C)c3ccccc23)cc1	0	62*	1	-24	nt	-2
O=[N+]([O-])c1ccc(-c2cnc[nH]2)cc1	nt	13	nt	1	-8	nt
COC(=O)c1ccc(CN2CCCC(C(=O)c3ccccc3OC)C2)cc1 (stereo unspecified)	nt	nt	nt	nt	-11	nt
COC1Cc2ccccc2N(C(N)=O)c2ccccc21 (stereo unspecified)	nt	nt	nt	nt	-9	nt
C/C(=N\Nc1ncc(Cl)cc1Cl)c1ccccn1	-2	-430	-2	42	nt	61*
CN(C)CCNC(=O)c1c(CSc2ccc(Cl)cc2)noc1C(=O)NCc1ccccc1	nt	7	nt	nt	13	nt
CCCn1nc(NC(=O)c2cccs2)c2cc3cc(C)ccc3nc21	nt	7	nt	-34	3	nt
Cc1cc(C)c(OCC(=O)Nc2nnc(-c3ccco3)o2)c(C)c1	-3	-3	-1	12	10	3
Cc1ccc(N(CC(=O)N2CCOCC2)S(=O)(=O)c2ccccc2)cc1	12*	-5	2	11	nt	-9
CCCOc1ccc(C(=O)CCN2CCN(C(=O)OCC)CC2)cc1	-3	27	0	2	12	-7
O=[N+]([O-])c1ccc(NCCCNS(=O)(=O)c2ccc(Cl)cc2)c(Cl)c1	-3	nt	-4	71*	21	6
CC1CN(Cc2c(O)ccc3c2oc(=O)c2ccccc23)CC(C)O1 (stereo unspecified)	nt	1	nt	80*	4	nt

Screens deposited in PubChem BioAssay by several laboratories.
